Test results as given in ChEMBL document CHEMBL1121898, “Potential antiestrogens. Synthesis and evaluation of mammary tumor inhibiting activity of 1,2-dialkyl-1,2-bis(3'-hydroxyphenyl)ethanes” (1981).
Values joined by “and” are separate entries in the source; they are usually repeats but may differ in a detail not shown here. Identical values can stand only once. Active and inactive are the calls of the source.

Experiments:
Rattus norvegicus [1] = organism: Rattus norvegicus; test: Complete remission of DMBA-induced hormone-dependent mammary carcinoma tumors in rats at 72 mg; assay type: functional
Summary of the method: (§1)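 Female SD rats bearing DMBA-induced, hormone-dependent mammary adenocarcinoma, with at least one tumor >140 mm², were grouped in tens. Dosing was sc per kg body weight: a single dose daily Monday–Thursday and a double dose Friday. Ovariectomy served as the comparison arm. Complete remission was defined as a tumor no longer palpable. Body weight and tumor area changes were also recorded.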

[2] = target: T1, Estrogen receptor (Mus musculus) (UniProt O08537+P19785); test: Antiestrogenic activity in uterotrophic test in mice at 0.1 ug (experiment 1); assay type: functional
Summary of the method: (§2)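 Immature female NMRI mice, 20 days old (14.5 ± 1.2 g), randomly grouped 10 per group. Each received a daily sc injection for 3 days of 0.1 mL olive oil solution containing test compound, together with estrone to stimulate uterine growth. Uteri were removed 24 h after the last injection and weighed. Results are reported as % inhibition of the estrone-stimulated uterine weight gain, mean ± SD.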

[3] = target: T1, Estrogen receptor (Mus musculus); test: Inhibitory activity in mouse uterine weight test at 50 ug (experiment 3); assay type: functional
Summary of the method: (§3)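 Immature female NMRI mice, 20 days old (14.5 ± 1.2 g), in random groups of 10. They received sc injections daily for 3 days of 0.1 mL olive oil containing test compound, with estrone 0.1 μg given to stimulate uterine growth. Uteri were removed 24 h after the last injection and weighed (mean ± SD). Result is percent inhibition of the estrone-stimulated uterine weight gain.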

Rattus norvegicus [4] = organism: Rattus norvegicus; test: Final number of DMBA-induced hormone-dependent mammary carcinoma tumors in rats at 18 mg; assay type: functional
Summary of the method: (§4)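 Sprague-Dawley rats carrying DMBA-induced, hormone-dependent mammary adenocarcinoma, at least one tumor >140 mm², were placed in groups of ten. Compounds were given sc, with doses in mg/kg: a single daily dose Monday to Thursday and a double dose on Friday. Ovariectomy served as a comparator group. New tumors arising during the test were counted.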

Rattus norvegicus [5] = organism: Rattus norvegicus; test: Percent change in body weight DMBA-induced hormone-dependent mammary carcinoma tumors in rats at 18 mg for 7 days; assay type: functional
Summary of the method: (§5)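 DMBA-induced, hormone-dependent mammary adenocarcinoma in SD rats. Rats bearing at least one tumor >140 mm² were placed in groups of ten. Compound was given sc as a single dose (mg/kg) daily Monday–Thursday and a double dose on Friday. Tumors were counted at the start and as new tumors; responses were scored as complete remission (not palpable), partial remission (≥50% reduction), no change or progression. Tumor area and body weight were recorded as % change.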

Rattus norvegicus [6] = organism: Rattus norvegicus; test: Partial remission of DMBA-induced hormone-dependent mammary carcinoma tumors in rats at 18 mg; assay type: functional; summary of the method: as §5
[7] = tested on: Estrogen receptor (Bos taurus); test: Displacement of [3H]estradiol from calf estrogen receptor
[8] = target: T1, Estrogen receptor (Mus musculus); test: Antiestrogenic activity in uterotrophic test in mice at 50 ug (experiment 3); assay type: functional; summary of the method: as §2
MCF7 [9] = test: Inhibition of estrogen receptor positive MCF-7 cell proliferation as cell number after 10 days at 10e-7 M and 10e-7 M 17-beta-estradiol; assay type: functional, Homo sapiens
Summary of the method: (§6)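 MCF-7 cells were grown in McCoy's 5a medium with fetal bovine serum stripped by DCC (0.5 h, 45 °C). Compounds were dissolved in ethanol (final ≤0.5%) and diluted in complete medium. Cells were seeded at 5×10^4 cells/plate. On day 10, three replicate plates per group were counted by Coulter counter, three counts per plate. Percent T/C = test/control. In a retest, compounds were given at 10^-7 M with 17β-estradiol at 10^-7 or 10^-8 M.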

[10] = target: T1, Estrogen receptor (Mus musculus); test: Antiestrogenic activity in uterotrophic test in mice at 5 ug (experiment 2); assay type: functional; summary of the method: as §2
Rattus norvegicus [11] = organism: Rattus norvegicus; test: Percent unchanged tumor size of DMBA-induced hormone-dependent mammary carcinoma tumors in rats at 72 mg; assay type: functional
[12] = target: T1, Estrogen receptor (Mus musculus); test: Antiestrogenic activity in uterotrophic test in mice at 0 ug (experiment 3); assay type: functional; summary of the method: as §2
MCF7 [13] = test: (§7) Inhibition of estrogen receptor positive MCF-7 cell proliferation as cell number after 10 days at 10e-7 M; assay type: functional, Homo sapiens; summary of the method: as §6
Rattus norvegicus [14] = organism: Rattus norvegicus; test: Final number of DMBA-induced hormone-dependent mammary carcinoma tumors in rats at 36 mg; assay type: functional; summary of the method: as §4
MCF7 [15] = test: Inhibition of estrogen receptor positive MCF-7 cell proliferation as cell number after 10 days at 10e-8 M; assay type: functional, Homo sapiens; summary of the method: as §6
MCF7 [16] = test: Inhibition of estrogen receptor positive MCF-7 cell proliferation as cell number after 10 days at 10e-6 M; assay type: functional, Homo sapiens; summary of the method: as §6
Rattus norvegicus [17] = organism: Rattus norvegicus; test: Initial tumor number of DMBA-induced hormone-dependent mammary carcinoma in rats at 72 mg; assay type: functional; summary of the method: as §5
Rattus norvegicus [18] = organism: Rattus norvegicus; test: Complete remission of DMBA-induced hormone-dependent mammary carcinoma tumors in rats at 36 mg; assay type: functional; summary of the method: as §1
MCF7 [19] = test: Inhibition of estrogen receptor positive MCF-7 cell proliferation as percent treated/control cell number after 10 days at 10e-7 M with 10e-7 M 17-beta-estradiol; assay type: functional, Homo sapiens; summary of the method: as §6
MCF7 [20] = test: Inhibition of estrogen receptor positive MCF-7 cell proliferation as percent treated/control cell number after 10 days at 10e-8 M; assay type: functional, Homo sapiens; summary of the method: as §6
[21] = target: T1, Estrogen receptor (Mus musculus); test: Antiestrogenic activity in uterotrophic test in mice at 0 ug (experiment 2); assay type: functional; summary of the method: as §2
Rattus norvegicus [22] = organism: Rattus norvegicus; test: Percent unchanged tumor size of DMBA-induced hormone-dependent mammary carcinoma tumors in rats at 18 mg; assay type: functional
MCF7 [23] = test: as §7; assay type: functional, Homo sapiens; summary of the method: as §6; remark: listed apart in the source
[24] = target: T1, Estrogen receptor (Mus musculus); test: Inhibitory activity in mouse uterine weight test at 5 ug (experiment 2); assay type: functional
Summary of the method: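 Antiuterotrophic (Dorfman) assay in immature 20-day-old female NMRI mice, groups of 10. Uterine growth was stimulated with estrone (0.1 μg) and the test compound was given alongside it, sc daily for 3 days in 0.1 mL olive oil. Uteri were taken 24 h after the last dose. Uterine weight is reported as means ± SD and inhibition as % of the estrone-stimulated response.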

MCF7 [25] = test: Inhibition of estrogen receptor positive MCF-7 cell proliferation as percent treated/control cell number after 10 days at 10e-6 M; assay type: functional, Homo sapiens; summary of the method: as §6
Rattus norvegicus [26] = organism: Rattus norvegicus; test: Percent change in body weight DMBA-induced hormone-dependent mammary carcinoma tumors in rats at 72 mg for 7 days; assay type: functional
Rattus norvegicus [27] = organism: Rattus norvegicus; test: Final number of DMBA-induced hormone-dependent mammary carcinoma tumors in rats at 72 mg; assay type: functional; summary of the method: as §4
[28] = target: T1, Estrogen receptor (Mus musculus); test: Antiestrogenic activity in uterotrophic test in mice at 500 ug (experiment 3); assay type: functional; summary of the method: as §2
Rattus norvegicus [29] = organism: Rattus norvegicus; test: Percent change in DMBA-induced hormone-dependent mammary carcinoma tumor area at 18 mg after 28 days; assay type: functional; summary of the method: as §5
MCF7 [30] = test: Inhibition of estrogen receptor positive MCF-7 cell proliferation as cell number after 10 days at 10e-9 M; assay type: functional, Homo sapiens; summary of the method: as §6
Rattus norvegicus [31] = organism: Rattus norvegicus; test: Progression of DMBA-induced hormone-dependent mammary carcinoma tumors in rats at 72 mg; assay type: functional; summary of the method: as §5
Rattus norvegicus [32] = organism: Rattus norvegicus; test: Percent unchanged tumor size of DMBA-induced hormone-dependent mammary carcinoma tumors in rats at 36 mg; assay type: functional
MCF7 [33] = test: Inhibition of estrogen receptor positive MCF-7 cell proliferation as percent treated/control cell number after 10 days at 10e-9 M; assay type: functional, Homo sapiens; summary of the method: as §6
Rattus norvegicus [34] = organism: Rattus norvegicus; test: Partial remission of DMBA-induced hormone-dependent mammary carcinoma tumors in rats at 72 mg; assay type: functional; summary of the method: as §5
Rattus norvegicus [35] = organism: Rattus norvegicus; test: Percent change in DMBA-induced hormone-dependent mammary carcinoma tumor area at 36 mg after 28 days; assay type: functional; summary of the method: as §5
[36] = target: T1, Estrogen receptor (Mus musculus); test: Estrogenic activity in uterotrophic test in mice; No effect; assay type: functional
Summary of the method: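 Immature (20-day-old) female NMRI mice, 14.5 ± 1.2 g, randomized into groups of 10. Given the test compound sc daily for 3 days in 0.1 mL olive oil. Uteri removed 24 h after the last injection; uterine weight taken as the read-out, means ± SD. Dose in μg.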

Rattus norvegicus [37] = organism: Rattus norvegicus; test: Percent change in body weight DMBA-induced hormone-dependent mammary carcinoma tumors in rats at 36 mg for 7 days; assay type: functional
MCF7 [38] = test: Inhibition of estrogen receptor positive MCF-7 cell proliferation as cell number after 10 days at 10e-7 M and 10e-8 M 17-beta-estradiol; assay type: functional, Homo sapiens; summary of the method: as §6
Rattus norvegicus [39] = organism: Rattus norvegicus; test: Progression of DMBA-induced hormone-dependent mammary carcinoma tumors in rats at 18 mg; assay type: functional
Rattus norvegicus [40] = organism: Rattus norvegicus; test: Initial tumor number of DMBA-induced hormone-dependent mammary carcinoma in rats at 18 mg; assay type: functional; summary of the method: as §5
MCF7 [41] = test: Inhibition of estrogen receptor positive MCF-7 cell proliferation as percent treated/control cell number after 10 days at 10e-7 M with 10e-8 M 17-beta-estradiol; assay type: functional, Homo sapiens; summary of the method: as §6
Rattus norvegicus [42] = organism: Rattus norvegicus; test: Complete remission of DMBA-induced hormone-dependent mammary carcinoma tumors in rats at 18 mg; assay type: functional; summary of the method: as §1
MCF7 [43] = test: Inhibition of estrogen receptor positive MCF-7 cell proliferation as percent treated/control cell number after 10 days at 10e-7 M; assay type: functional, Homo sapiens; summary of the method: as §6
Rattus norvegicus [44] = organism: Rattus norvegicus; test: Percent change in DMBA-induced hormone-dependent mammary carcinoma tumor area at 72 mg after 28 days; assay type: functional; summary of the method: as §5
Rattus norvegicus [45] = organism: Rattus norvegicus; test: Partial remission of DMBA-induced hormone-dependent mammary carcinoma tumors in rats at 36 mg; assay type: functional; summary of the method: as §5
Rattus norvegicus [46] = organism: Rattus norvegicus; test: Initial tumor number of DMBA-induced hormone-dependent mammary carcinoma in rats at 36 mg; assay type: functional; summary of the method: as §5
[47] = target: T1, Estrogen receptor (Mus musculus); test: Inhibitory activity in mouse uterine weight test at 500 ug (experiment 3); assay type: functional; summary of the method: as §3

T1 sequence (O08537 whole entry, looked up): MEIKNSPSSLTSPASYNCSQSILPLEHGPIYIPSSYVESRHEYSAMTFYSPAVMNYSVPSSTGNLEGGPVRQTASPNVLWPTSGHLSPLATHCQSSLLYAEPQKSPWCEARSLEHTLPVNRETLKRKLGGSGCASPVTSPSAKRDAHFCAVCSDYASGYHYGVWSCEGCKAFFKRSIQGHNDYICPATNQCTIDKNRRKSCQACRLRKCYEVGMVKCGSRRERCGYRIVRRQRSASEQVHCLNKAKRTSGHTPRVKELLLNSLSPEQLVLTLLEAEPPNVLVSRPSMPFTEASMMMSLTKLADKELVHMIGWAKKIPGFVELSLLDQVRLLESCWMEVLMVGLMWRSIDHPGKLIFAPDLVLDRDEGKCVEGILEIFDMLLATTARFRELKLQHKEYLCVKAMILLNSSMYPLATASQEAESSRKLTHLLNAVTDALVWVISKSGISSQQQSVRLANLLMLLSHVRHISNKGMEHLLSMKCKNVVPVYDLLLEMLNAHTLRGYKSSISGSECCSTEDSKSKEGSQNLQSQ
T1 sequence (P19785 whole entry, looked up): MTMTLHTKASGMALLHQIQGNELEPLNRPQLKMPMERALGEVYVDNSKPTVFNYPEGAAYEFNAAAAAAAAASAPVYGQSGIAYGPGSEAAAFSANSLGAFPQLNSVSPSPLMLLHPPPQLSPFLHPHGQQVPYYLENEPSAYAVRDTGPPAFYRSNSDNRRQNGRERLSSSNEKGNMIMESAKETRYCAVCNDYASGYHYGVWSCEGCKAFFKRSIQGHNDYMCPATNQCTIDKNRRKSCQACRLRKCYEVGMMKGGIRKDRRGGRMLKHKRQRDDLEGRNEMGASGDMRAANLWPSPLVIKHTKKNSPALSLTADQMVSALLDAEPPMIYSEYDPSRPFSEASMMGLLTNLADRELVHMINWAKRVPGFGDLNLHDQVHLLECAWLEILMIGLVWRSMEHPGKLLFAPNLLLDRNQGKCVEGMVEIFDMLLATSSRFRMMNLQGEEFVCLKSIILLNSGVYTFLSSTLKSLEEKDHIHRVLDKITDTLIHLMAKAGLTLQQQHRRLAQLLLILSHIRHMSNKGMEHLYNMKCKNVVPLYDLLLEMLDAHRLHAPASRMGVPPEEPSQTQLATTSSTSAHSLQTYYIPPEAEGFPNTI

CC(c1cccc(O)c1)C(C)c1cccc(O)c1 (configuration not stated)
Tumors (Rattus norvegicus [1]): 34%
Effect [2]: 38.5
inhibition [3]: 12%
No. of tumors (Rattus norvegicus [4]): 16
Change (Rattus norvegicus [5]): 2.4%
Tumors (Rattus norvegicus [6]): 11%
Ka [7]: 1.1e+07 M⁻¹
Effect [8]: 34.3
Cell number (MCF7 [9]): 7100
Effect [10]: 36.5
Tumors (Rattus norvegicus [11]): 16%
Effect [12]: 9.9
Cell number (MCF7 [13]): 33600
No. of tumors (Rattus norvegicus [14]): 12
Cell number (MCF7 [15]): 35900
Cell number (MCF7 [16]): 32200
No. of tumors (Rattus norvegicus [17]): 26
Tumors (Rattus norvegicus [18]): 29%
T/C (MCF7 [19]): 107%
T/C (MCF7 [20]): 82%
Effect [21]: 10.5
Tumors (Rattus norvegicus [22]): 24%
Cell number (MCF7 [23]): 6100
inhibition [24]: 7%
T/C (MCF7 [25]): 71%
Change (Rattus norvegicus [26]): 0.9%
No. of tumors (Rattus norvegicus [27]): 22
Effect [28]: 29
Change (Rattus norvegicus [29]): 188%
Cell number (MCF7 [30]): 39800
Tumors (Rattus norvegicus [31]): 25%
Tumors (Rattus norvegicus [32]): 38%
T/C (MCF7 [33]): 91%
Tumors (Rattus norvegicus [34]): 25%
Change (Rattus norvegicus [35]): 105%
Effect [36]: inactive
Change (Rattus norvegicus [37]): 1.6%
Cell number (MCF7 [38]): 8000
Tumors (Rattus norvegicus [39]): 51%
No. of tumors (Rattus norvegicus [40]): 21
T/C (MCF7 [41]): 121%
Tumors (Rattus norvegicus [42]): 14%
T/C (MCF7 [43]): 92% and 77%
Change (Rattus norvegicus [44]): 6%
Tumors (Rattus norvegicus [45]): 9%
No. of tumors (Rattus norvegicus [46]): 22
inhibition [47]: 31%
